Experimental data published in ChEMBL document CHEMBL3259615, “Combination of triple bond and adamantane ring on the vitamin D side chain produced partial agonists for vitamin D receptor” (J Med Chem, 2014).
Active and inactive are the calls of the source. No cut-off for these calls is given here.

What was measured:
HEK293 [1] = assay: Induction of cyp24A1 mRNA expression in HEK293 cells at 100 nM after 24 hrs by real-time PCR relative to 1-alpha,25-dihydroxyvitamin D3; format: functional, Homo sapiens
Outline: (§1)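 Cells seeded at 1 × 10⁴ per well and treated 24 h later with ethanol vehicle or 100 nM ligand for 24 h. Total RNA taken by a chloroform method, reverse-transcribed, and target mRNA quantified by SYBR Green real-time PCR, normalized to ACTIN mRNA. Culture media: HEK293 in DMEM 5% FBS; SW480 and HaCaT in DMEM 10% FBS; MG63 in MEM 10% FBS; THP-1 and U937 in RPMI1640 10% FBS; all at 37 °C, 5% CO₂.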

SW480 [2] = assay: Induction of cyp24A1 mRNA expression in human SW480 cells at 100 nM after 24 hrs by real-time PCR relative to 1-alpha,25-dihydroxyvitamin D3; format: functional; outline: as §1
HaCaT [3] = assay: Induction of cyp24A1 mRNA expression in human HaCaT cells at 100 nM after 24 hrs by real-time PCR relative to 1-alpha,25-dihydroxyvitamin D3; format: functional; outline: as §1
U-937 [4] = assay: Induction of cyp24A1 mRNA expression in human U937 cells at 100 nM after 24 hrs by real-time PCR relative to 1-alpha,25-dihydroxyvitamin D3; format: functional; outline: as §1
THP-1 [5] = assay: Induction of cyp24A1 mRNA expression in human THP1 cells at 100 nM after 24 hrs by real-time PCR relative to 1-alpha,25-dihydroxyvitamin D3; format: functional; outline: as §1
MG-63 = assay: Induction of cyp24A1 mRNA expression in human MG63 cells at 100 nM after 24 hrs by real-time PCR relative to 1-alpha,25-dihydroxyvitamin D3; format: functional; outline: as §1
U-937 [6] = assay: Induction of cathelicidine antimicrobial peptide mRNA expression in human U937 cells at 100 nM after 24 hrs by real-time PCR relative to 1-alpha,25-dihydroxyvitamin D3; format: functional; outline: as §1
THP-1 [7] = assay: Induction of cathelicidine antimicrobial peptide mRNA expression in human THP1 cells at 100 nM after 24 hrs by real-time PCR relative to 1-alpha,25-dihydroxyvitamin D3; format: functional; outline: as §1
HaCaT [8] = assay: Induction of cathelicidine antimicrobial peptide mRNA expression in human HaCaT cells at 100 nM after 24 hrs by real-time PCR relative to 1-alpha,25-dihydroxyvitamin D3; format: functional; outline: as §1
SW480 [9] = assay: Induction of TRPV6 mRNA expression in human SW480 cells at 100 nM after 24 hrs by real-time PCR relative to 1-alpha,25-dihydroxyvitamin D3; format: functional; outline: as §1
Vitamin D3 receptor [10] = biological target: T1, Vitamin D3 receptor (Homo sapiens, UniProt P11473); assay: Activation of human VDR expressed in HEK293 cells cotransfected CMX-GAL4-NCoR2 and 4-tk-LUC assessed as inhibition of NCoR2 binding to VDR by mammalian two-hybrid assay; format: cell-based
T1 sequence (P11473 whole entry): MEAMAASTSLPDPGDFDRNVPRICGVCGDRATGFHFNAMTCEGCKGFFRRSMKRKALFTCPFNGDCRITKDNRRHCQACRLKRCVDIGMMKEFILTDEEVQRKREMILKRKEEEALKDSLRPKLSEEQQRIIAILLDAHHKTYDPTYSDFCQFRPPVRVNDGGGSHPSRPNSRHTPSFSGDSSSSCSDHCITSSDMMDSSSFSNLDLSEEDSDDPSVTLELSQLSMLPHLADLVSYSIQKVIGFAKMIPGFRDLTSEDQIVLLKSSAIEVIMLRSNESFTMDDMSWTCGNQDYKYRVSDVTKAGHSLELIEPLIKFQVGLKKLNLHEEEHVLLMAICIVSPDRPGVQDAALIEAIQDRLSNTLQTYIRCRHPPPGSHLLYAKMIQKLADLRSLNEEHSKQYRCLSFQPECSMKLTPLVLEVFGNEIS
Outline: (§2)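 HEK293 cells in DMEM with 5% FBS, per well: 50 ng TK-MH100(UAS)×4-LUC reporter, 10 ng pCMX-β-galactosidase, 15 ng pCMX-VP16-VDR, and 15 ng of a GAL4 fusion. The fusion was RXRα for heterodimerisation, SRC-1 for coactivator binding, N-CoR, or SMRT (NCoR2). Cells were treated across a concentration range. Luciferase was normalised to β-galactosidase.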

Vitamin D3 receptor [11] = biological target: T1, Vitamin D3 receptor; assay: Displacement of [3H]-1,25(OH)2D3 from GST-fused human VDR-LBD expressed in Escherichia coli BL21
Outline: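 hVDR-LBD (aa 140–427) as a GST fusion from E. coli BL21 sonicated lysate, 1 μg in pH 7.5 Tris/KCl/DTT/CHAPS buffer with BSA. Ligand in EtOH was preincubated 30 min at RT. [26,27-methyl-³H]-1,25(OH)₂D₃ was then added for 20 h at 4 °C. Free ligand was removed with dextran-coated charcoal and centrifugation, and bound radioactivity counted. IC50 from at least two triplicate runs.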

Vitamin D3 receptor [12] = biological target: T1, Vitamin D3 receptor; assay: Transactivation of human VDR expressed in HEK293 cells cotransfected with mouse VDRE, Tk-Sppx3-LUC reporter plasmid measured after 24 hrs by luciferase reporter assay; format: cell-based
Outline: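 HEK293 cells in DMEM with 5% FBS, calcium phosphate-transfected per well with 50 ng TK-Spp×3-LUC (mouse osteopontin VDRE), 10 ng pCMX-β-galactosidase, 15 ng pCMX-VDR and 15 ng pCMX-RXRα. Compounds were tested across a concentration range and cells harvested after 16–24 h. Luciferase was normalised to β-galactosidase. EC50 and efficacy relative to 1,25(OH)₂D₃.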

Vitamin D3 receptor [13] = biological target: T1, Vitamin D3 receptor; assay: Activation of human VDR expressed in HEK293 cells cotransfected CMX-GAL4-RXRalpha and 4-tk-LUC assessed as heterodimerization with RXRalpha by mammalian two-hybrid assay; format: cell-based; outline: as §2
Vitamin D3 receptor [14] = biological target: T1, Vitamin D3 receptor; assay: Activation of human VDR expressed in HEK293 cells cotransfected CMX-GAL4-SRC1 and 4-tk-LUC assessed as SRC1 interaction with AF2 surface of VDR by mammalian two-hybrid assay; format: cell-based; outline: as §2
Vitamin D3 receptor [15] = biological target: T1, Vitamin D3 receptor; assay: Activation of human VDR expressed in HEK293 cells cotransfected CMX-GAL4-N-CoR and 4-tk-LUC assessed as inhibition of N-CoR binding to VDR by mammalian two-hybrid assay; format: cell-based; outline: as §2
[16] = biological target: T2, Vitamin D3 receptor (Homo sapiens) (UniProt P11473); conditions: HEK293, 10 to 1000 nM
T2 sequence (whole entry): T1 sequence (P11473 whole entry)

U-937 [17] = assay: Induction of cathelicidine antimicrobial peptide mRNA in human U937 cells at 100 nM after 24 hrs by real-time PCR relative to skin cells; format: functional
Outline: (§3)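 THP-1 and U937 cells were grown in RPMI1640 with 10% FBS and penicillin/streptomycin at 37 °C under 5% CO₂, and plated at 1 × 10⁴ cells/well. After 24 h, cells got an ethanol control, 100 nM 1,25(OH)₂D₃ or 100 nM analogue for 24 h. RNA was extracted by a chloroform method and reverse-transcribed. CAMP was measured by SYBR Green real-time PCR, normalized to ACTIN mRNA and compared with 1,25(OH)₂D₃.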

THP-1 [18] = assay: Induction of cathelicidine antimicrobial peptide mRNA expression in human THP1 cells at 100 nM after 24 hrs by real-time PCR relative to skin cells; format: functional; outline: as §3
HEK293 [19] = assay: Induction of cyp24A1 mRNA expression in HEK293 cells at 100 nM after 24 hrs by real-time PCR; format: functional, cell-based; conditions: Homo sapiens; outline: as §1
[20] = biological target: T2, Vitamin D3 receptor (Homo sapiens); assay: Inhibition of 1,25(OH)2D3-induced transactivation of human VDR expressed in HEK293 cells cotransfected with mouse VDRE, Tk-Sppx3-LUC reporter plasmid measured after 24 hrs by luciferase reporter assay; format: cell-based
Outline: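 HEK293 cells in DMEM with 5% FBS were calcium-phosphate cotransfected with TK-Spp×3-LUC reporter, pCMX-β-galactosidase, pCMX-VDR and pCMX-RXRα. Cells were then exposed to a range of test concentrations together with 10 nM 1,25(OH)₂D₃. Harvest came 16–24 h later, with luciferase normalized to β-galactosidase.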

SMILES | Activity (HEK293 [1]) [%] | Activity (SW480 [2]) [%] | Activity (HaCaT [3]) [%] | Activity (U-937 [4]) [%] | Activity (THP-1 [5]) [%] | Activity (MG-63) [%] | Activity (U-937 [6]) [%] | Activity (THP-1 [7]) [%] | Activity (HaCaT [8]) [%] | Activity (SW480 [9]) [%] | EC50 (Vitamin D3 receptor [10]) [nM] | IC50 (Vitamin D3 receptor [11]) [nM] | EC50 (Vitamin D3 receptor [12]) [nM] | EC50 (Vitamin D3 receptor [13]) [nM] | EC50 (Vitamin D3 receptor [14]) [nM] | EC50 (Vitamin D3 receptor [15]) [nM] | inhibition [16] | fold change (FC) (U-937 [17]) | fold change (FC) (THP-1 [18]) | Activity (HEK293 [19]) | other results
C=C1[C@H](O)CC(=C/C=C2\CCC[C@]3(C)[C@@H]([C@H](C)CC#C[C@H](O)C45CC6CC(CC(C6)C4)C5)CC[C@@H]23)C[C@H]1O | 15 | 32 | 22 | 1 | 1 | 5 | 30 | 20 | 15 | 30 | 4.1 | 12 | 6.6 | 4.4 | 15 | 4 | Active | – | – | – | –
C=C1[C@H](O)CC(=C/C=C2\CCC[C@]3(C)[C@@H]([C@H](C)CC#C[C@H](O)CC45CC6CC(CC(C6)C4)C5)CC[C@@H]23)C[C@H]1O | 45 | 10 | 10 | 50 | 10 | 50 | 75 | 74 | 20 | 40 | 2.4 | 13 | 1.5 | 2.3 | 6.5 | 3.7 | Active | 3.5 | 3.5 | – | –
C=C1/C(=C\C=C2/CCC[C@]3(C)[C@@H]([C@H](C)CCCC(C)(C)O)CC[C@@H]23)C[C@@H](O)C[C@@H]1O | – | – | – | – | – | – | – | – | – | – | – | – | – | – | – | – | – | – | – | Active | –
C=C1[C@H](O)CC(=C/C=C2\CCC[C@]3(C)[C@@H]([C@H](C)/C=C/C[C@H](O)C45CC6CC(CC(C6)C4)C5)CC[C@@H]23)C[C@H]1O | – | – | – | – | – | – | – | – | – | – | – | – | – | – | – | – | – | – | – | – | inhibition [20]: Dose-dependent effect
C=C1[C@H](O)CC(=C/C=C2\CCC[C@]3(C)[C@@H]([C@H](C)CC#C[C@@H](O)C45CC6CC(CC(C6)C4)C5)CC[C@@H]23)C[C@H]1O | – | 50 | 30 | 85 | 70 | 50 | 125 | 105 | 60 | 65 | 0.5 | 0.5 | 0.07 | 0.6 | 1.5 | 0.4 | inactive | – | – | Active | –
C=C1[C@H](O)CC(=C/C=C2\CCC[C@]3(C)[C@@H]([C@H](C)CC#C[C@@H](O)CC45CC6CC(CC(C6)C4)C5)CC[C@@H]23)C[C@H]1O | 30 | 10 | 10 | 50 | 10 | 50 | 65 | 55 | 15 | 35 | 2.8 | 12 | 1.1 | 0.8 | 13.5 | 1.8 | Active | 3.5 | 3.5 | – | –
